Assay results taken from ChEMBL document CHEMBL4145474, “Discovery of novel piperonyl derivatives as diapophytoene desaturase inhibitors for the treatment of methicillin-, vancomycin- and linezolid-resistant Staphylococcus aureus infections” (Eur J Med Chem, 2018).
Active and inactive are the calls of the source. No cut-off for these calls is given here.

Assays:
[1] = target: T1, 4,4'-diapophytoene desaturase (4,4'-diaponeurosporene-forming) (Staphylococcus aureus (strain Newman)) (UniProt O07855); assay: Inhibition of CrtN in methicillin-resistant Staphylococcus aureus USA300 LAC assessed as bacterial survival after 6 hrs by human whole blood assay (reference value: 14.33%)
T1 sequence (whole entry): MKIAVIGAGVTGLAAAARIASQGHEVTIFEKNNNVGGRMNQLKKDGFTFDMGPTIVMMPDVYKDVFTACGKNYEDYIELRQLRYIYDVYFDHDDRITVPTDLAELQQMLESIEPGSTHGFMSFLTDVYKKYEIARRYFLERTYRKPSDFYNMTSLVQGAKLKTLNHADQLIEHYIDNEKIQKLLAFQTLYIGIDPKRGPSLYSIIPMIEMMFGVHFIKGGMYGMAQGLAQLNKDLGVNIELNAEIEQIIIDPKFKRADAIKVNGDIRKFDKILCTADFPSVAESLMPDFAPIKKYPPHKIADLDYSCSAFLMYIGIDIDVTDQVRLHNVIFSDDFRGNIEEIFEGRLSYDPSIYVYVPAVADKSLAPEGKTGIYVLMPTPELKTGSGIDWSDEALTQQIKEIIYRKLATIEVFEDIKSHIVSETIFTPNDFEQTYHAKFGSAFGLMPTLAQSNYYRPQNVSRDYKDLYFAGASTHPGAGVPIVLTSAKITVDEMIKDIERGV
In short: (§1)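 Overnight cultures spun, resuspended in sterile PBS at 1 × 10⁷ CFU/mL, then mixed 1:10 with fresh whole blood from healthy human volunteers (final 1 × 10⁶ CFU/mL). Incubated 6 h at 37 °C; surviving CFU counted by plating dilutions on TSA. Two independent experiments.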

[2] = target: T1, 4,4'-diapophytoene desaturase (4,4'-diaponeurosporene-forming) (Staphylococcus aureus (strain Newman)); assay: Inhibition of CrtN in methicillin-resistant Staphylococcus aureus USA400 MW2 assessed as bacterial survival after 6 hrs by human whole blood killing assay (reference value: 23.33%); in short: as §1
[3] = target: T2, 4,4'-diapophytoene desaturase (4,4'-diaponeurosporene-forming) (Staphylococcus aureus (strain Mu50 / ATCC 700699)) (UniProt Q99R76); assay: Inhibition of CrtN in vancomycin-intermediate methicillin-resistant Staphylococcus aureus Mu50 assessed as bacterial survival after 6 hrs by human whole blood killing assay (reference value: 8.66%); conditions: Staphylococcus aureus subsp. aureus Mu50; in short: as §1
T2 sequence (whole entry): T1 sequence (whole entry)

[4] = target: T1, 4,4'-diapophytoene desaturase (4,4'-diaponeurosporene-forming) (Staphylococcus aureus (strain Newman)); assay: Inhibition of CrtN in wild type Staphylococcus aureus Newman assessed as decrease in bacterial survival after 6 hrs by human whole blood killing assay relative to control; conditions: Staphylococcus aureus subsp. aureus str. Newman
In short: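 Tubes were incubated 6 h at 37 °C, then serial dilutions were plated on TSA to count surviving CFU. Two independent experiments, compared against vehicle.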

Staphylococcus aureus [5] = assay: Antibacterial activity against methicillin-resistant Staphylococcus aureus USA400 MW2 assessed as decrease in bacterial survival at 1 uM after 24 hrs by H2O2 killing assay; type: functional, organism-based
[6] = target: T1, 4,4'-diapophytoene desaturase (4,4'-diaponeurosporene-forming) (Staphylococcus aureus (strain Newman)); assay: Inhibition of CrtN in methicillin-resistant Staphylococcus aureus USA300 LAC assessed as bacterial survival at 1 uM after 24 hrs by H2O2 killing assay (reference value: 29.67%)
Staphylococcus aureus [7] = assay: Growth inhibition of methicillin-resistant Staphylococcus aureus USA400 MW2 at 0.2 mM incubated for overnight; type: functional, organism-based
In short: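 Overnight cultures washed in PBS and diluted in TSB to OD600 ~1.0. Inoculated to a final OD600 of about 0.05 into TSB containing compound (0.2 or 0.05 mM, from a 20 mM DMSO stock) or DMSO growth control, overlaid with paraffin wax. OD600 read every 30 min during overnight incubation at 37 °C.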

[8] = target: Voltage-gated inwardly rectifying potassium channel KCNH2 (Homo sapiens, UniProt Q12809); assay: Inhibition of human ERG expressed in CHO cells at holding potential of -80 mV by whole cell Qpatch assay; type: cell-based
Voltage-gated inwardly rectifying potassium channel KCNH2, sequence (Q12809 whole entry): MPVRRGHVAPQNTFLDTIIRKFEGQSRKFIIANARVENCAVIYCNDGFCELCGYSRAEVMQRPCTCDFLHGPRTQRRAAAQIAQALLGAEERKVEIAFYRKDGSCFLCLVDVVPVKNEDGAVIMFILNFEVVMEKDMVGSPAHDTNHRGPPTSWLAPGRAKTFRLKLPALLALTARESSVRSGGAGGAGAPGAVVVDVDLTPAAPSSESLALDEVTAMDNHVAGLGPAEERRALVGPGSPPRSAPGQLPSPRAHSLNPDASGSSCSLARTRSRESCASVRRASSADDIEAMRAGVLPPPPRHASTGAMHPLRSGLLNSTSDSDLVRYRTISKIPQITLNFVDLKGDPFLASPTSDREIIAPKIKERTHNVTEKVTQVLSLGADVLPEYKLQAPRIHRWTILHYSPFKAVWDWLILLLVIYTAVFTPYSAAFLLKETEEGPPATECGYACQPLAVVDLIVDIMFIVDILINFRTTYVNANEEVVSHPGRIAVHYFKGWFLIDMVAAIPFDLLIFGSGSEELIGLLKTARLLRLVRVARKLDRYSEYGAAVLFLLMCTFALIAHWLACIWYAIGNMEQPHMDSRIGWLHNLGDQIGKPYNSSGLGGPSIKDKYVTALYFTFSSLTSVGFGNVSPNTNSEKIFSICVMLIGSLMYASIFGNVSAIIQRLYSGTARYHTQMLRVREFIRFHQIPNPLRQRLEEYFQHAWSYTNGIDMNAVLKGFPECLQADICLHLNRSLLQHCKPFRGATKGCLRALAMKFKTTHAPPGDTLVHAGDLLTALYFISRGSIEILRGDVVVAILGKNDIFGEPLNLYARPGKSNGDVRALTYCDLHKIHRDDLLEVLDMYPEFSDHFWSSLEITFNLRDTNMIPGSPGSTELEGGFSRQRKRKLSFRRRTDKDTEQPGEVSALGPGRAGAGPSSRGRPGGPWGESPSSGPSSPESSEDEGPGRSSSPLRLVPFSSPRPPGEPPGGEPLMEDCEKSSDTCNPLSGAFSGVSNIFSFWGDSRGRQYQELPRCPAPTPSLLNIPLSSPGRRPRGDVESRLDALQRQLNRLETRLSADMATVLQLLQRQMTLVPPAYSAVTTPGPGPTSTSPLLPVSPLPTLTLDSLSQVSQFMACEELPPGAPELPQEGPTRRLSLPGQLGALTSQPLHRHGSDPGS

HEK-293T = assay: Cytotoxicity against HEK293T cells assessed as reduction in cell viability after 72 hrs by CCK-8 assay; type: functional; conditions: Homo sapiens
In short: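 HepG2 or HEK-293T cells were seeded at 5000 per well and grown 24 h at 37 °C, 5% CO₂. Cells were then exposed to compound for 72 h; compound came from DMSO, diluted in medium to final DMSO <0.4%, with a DMSO-matched vehicle control. Viability was read by 10% CCK-8 for 1 h, absorbance 450 nm, in triplicate.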

[9] = Solubility of the compound in water by UV analysis; type: physicochemical
[10] = target: T1, 4,4'-diapophytoene desaturase (4,4'-diaponeurosporene-forming) (Staphylococcus aureus (strain Newman)); assay: Inhibition of Staphylococcus aureus Newman 6His-tagged CrtN expressed in Escherichia coli BL21(DE3) assessed as 4,4'-diapophytoene accumulation by UV-HPLC analysis; conditions: Staphylococcus aureus subsp. aureus str. Newman
In short: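 Substrate was E. coli-derived diapophytoene emulsified with phosphatidylcholine in 0.02 M HEPES pH 7.5. Run anaerobically (glucose oxidase 20 U/mL, catalase 20000 U/mL, glucose 2 mM final) overnight at 37 °C, stopped with methanol. Triplicate; diapophytoene monitored by HPLC at 286 nm.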

Staphylococcus aureus [11] = assay: Antibacterial activity against wild type Staphylococcus aureus Newman infected in BALB/c mouse assessed as decrease in bacterial survival in mouse kidney at 0.1 to 0.4 mg, ip bid administered 4.5 days before 24 hrs bacterial infection measured after 90 hrs; type: functional, organism-based
In short: (§2)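 Female BALB/c mice, 6-8 weeks old, infected retro-orbitally with 2.2 × 10⁷ CFU S. aureus Newman. Intraperitoneal dosing in 12 intervals: pre-treatment groups received a total of 50 or 200 mg/kg starting before infection; post-treatment groups received a total of 39 or 156 mg/kg starting 6 h after infection. Vehicle was ddH₂O. At 90 h post-infection, liver or kidney was homogenized in PBS/0.01% Triton X-100 and plated on TSA for CFU.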

Staphylococcus aureus [12] = assay: Antibacterial activity against wild type Staphylococcus aureus Newman infected in BALB/c mouse assessed as decrease in bacterial survival in mouse kidney at 0.1 to 0.4 mg, ip bid administered 4.5 days after 6 hrs bacterial infection measured after 90 hrs; type: functional, organism-based; in short: as §2
Staphylococcus aureus [13] = assay: Antibacterial activity against vancomycin-intermediate methicillin-resistant Staphylococcus aureus Mu50 infected in BALB/c mouse assessed as decrease in bacterial survival in mouse liver at 0.1 to 0.4 mg, ip bid administered 4.5 days after 6 hrs bacterial infection measured after 90 hrs; type: functional, organism-based
In short: (§3)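 6–8-week-old female BALB/c mice (SPF) dosed intraperitoneally twice daily over 4.5 d at 0.1 or 0.4 mg/bid. Pre-treatment started before infection; post-treatment started 6 h after infection. Vancomycin and linezolid controls given as pre-treatment at 0.4 mg/bid. Retro-orbital inoculation: Mu50 1.1 × 10⁹ CFU, NRS271 1.8 × 10⁸ CFU. Kidneys and livers homogenised in PBS/0.01% Triton X-100 and plated on TSA for CFU.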

Staphylococcus aureus [14] = assay: Antibacterial activity against methicillin/linezolid-resistant Staphylococcus aureus NRS271 infected in BALB/c mouse assessed as decrease in bacterial survival in mouse liver at 0.1 to 0.4 mg, ip bid administered 4.5 days after 6 hrs bacterial infection measured after 90 hrs; type: functional, organism-based; in short: as §3
Staphylococcus aureus [15] = assay: Antibacterial activity against wild type Staphylococcus aureus Newman infected in BALB/c mouse assessed as decrease in bacterial load in mouse liver at 0.1 mg, ip bid administered 4.5 days after 6 hrs bacterial infection measured after 90 hrs relative to control; type: functional; in short: as §2

CN(C/C=C/C=C/c1ccc(C(F)(F)F)cc1F)Cc1ccc2c(c1)OCO2.Cl
Survival [1]: 1.57% | Survival [2]: 0.93% | Survival [3]: 0.28% | fold change (FC) [4]: 10.9 | Activity (Staphylococcus aureus [5]): inactive | Survival [6]: 2.67% | growth inhibition (GI) (Staphylococcus aureus [7]): inactive | IC50 [8]: 14 µM | CC50 (HEK-293T): 92.6 µM | solubility [9]: 8690 µg/mL | inhibition [10]: Active | Activity (Staphylococcus aureus [11]): Active | Activity (Staphylococcus aureus [12]): Active | Activity (Staphylococcus aureus [13]): Active | Activity (Staphylococcus aureus [14]): inactive | Activity (Staphylococcus aureus [15]): 1.53 deltalog10CFU
